ChEMBL document CHEMBL1129597, “2-[2'-(Dimethylamino)ethyl]-1,2-dihydro- 3H-dibenz[de,h]isoquinoline-1,3-diones with substituents at positions 4, 8, 9, 10, and 11. Synthesis, antitumor activity, and quantitative structure-activity relationships” (J Med Chem, 1996)

Columns and labels:
MCF7 [1] = experiment: Antitumor activity against human mammary carcinoma sensitive […] breast cell line.; format: functional, cell-based
L1210 [2] = experiment: Antitumor activity against sensitive L1210 murine leukemia cell lines.; format: functional, cell-based; conditions: Mus musculus
Summary of the method: (§1)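 Murine L1210 leukemia cells, sensitive or MDR subline, in culture. Continuous drug exposure during MTT assay. Five concentrations per analogue, six determinations per concentration. The IC50 was derived.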

MCF7 [3] = experiment: Antitumor activity against human mammary carcinoma doxorubicin-resistant […] breast cell line.; format: functional, cell-based
WiDr [4] = experiment: Activity against human colon carcinoma multi drug resistant (MDR)-WiDr cell line.; format: functional, cell-based
OVCAR-3 = experiment: Antitumor activity against human ovarian OVCAR-3 cell lines.; format: functional, cell-based
Summary of the method: (§2)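 Cultured human tumor cells (melanoma UACC375, ovarian OVCAR3) under continuous drug exposure. Growth was read by sulforhodamine or MTT assay. Five concentrations per analogue, six determinations per concentration. IC50 values were derived from these.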

[5] = The quotient of the IC50 in the myocytes divided by the mean IC50 in the three cell lines; format: functional
Summary of the method: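 Calculated index: the myocyte IC50 divided by the mean IC50 across three tumor lines (sensitive L1210, melanoma UACC375, ovarian OVCAR3).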

A549 = experiment: Activity against A549 cancer cell line.; format: functional, cell-based; conditions: Homo sapiens
Rattus norvegicus = species on record: Rattus norvegicus; experiment: Cardiotoxicity measured by the ATP/protein ratio compared with untreated controls using neonatal rat heart myocyte assay.; format: functional; design: Cardiotoxicity: unit not given here
Summary of the method: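 Neonatal rat heart myocytes exposed to drug for 1 h. The ATP/protein ratio was measured versus untreated control myocytes. IC50 is the concentration reducing this ratio to 50% of control.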

MCF7 [6] = experiment: Antitumor activity against human mammary carcinoma mitoxantrone-resistant […] breast cell line.; format: functional, cell-based
L1210 [7] = experiment: Antitumor activity against murine leukemia L1210 cell line.; format: functional, cell-based; conditions: Mus musculus; summary of the method: as §1
UACC-375 = experiment: Antitumor activity against human melanoma UACC375 cell line.; format: functional, cell-based; summary of the method: as §2
WiDr [8] = experiment: Activity against human colon carcinoma sensitive WiDr cell line.; format: functional, cell-based
WiDr [9] = experiment: The compound tested for activity againstHuman colon carcinoma sensitive WiDr cell line.; format: functional, cell-based; conditions: Homo sapiens
L1210 [10] = experiment: Compound was tested for antitumor activity against Murine leukemia cell line (L1210).; format: functional, cell-based; conditions: Mus musculus; summary of the method: as §1
MCF7 [11] = experiment: Compound was tested for antitumor activity against Human mammary carcinoma Doxorubicin resistant […] breast cell line.; format: functional, cell-based
MCF7 [12] = experiment: Compound was tested for antitumor activity against Human mammary carcinoma sensitive cell line ([…] breast).; format: functional, cell-based
[13] = (§3) Percent increase in life span when given at a dose in P388 leukemia cells of mice; format: functional
Summary of the method: (§4)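 P388 leukemia in mice, standard NCI protocol: 10^6 leukemia cells given ip; compound given ip in equal doses on days 1, 5 and 9. Highest dose used was 10% below the LD10 for acute toxicity in that mouse species. %ILS = 100 × (treated life span − control life span)/control life span, reported at the highest nontoxic dose.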

Mus musculus [14] = species on record: Mus musculus; experiment: as §3; format: functional; summary of the method: as §4
Mus musculus [15] = species on record: Mus musculus; experiment: Percent increase in life span when given at a dose in P388 leukemia cells of mice (Positive control for compound 44); format: functional; summary of the method: as §4
Mus musculus [16] = species on record: Mus musculus; experiment: Percent increase in life span when given at a dose in P388 leukemia cells of mice (Positive control for compounds 15,34 and amonafide); format: functional; summary of the method: as §4

Compound | IC50 (MCF7 [1]) [nM] | IC50 (L1210 [2]) [nM] | IC50 (MCF7 [3]) [nM] | IC50 (WiDr [4]) [nM] | IC50 (OVCAR-3) [nM] | Toxicity ratio [5] | IC50 (A549) [nM] | IC50 (Rattus norvegicus) [nM] | IC50 (MCF7 [6]) [nM] | IC50 (L1210 [7]) [nM] | IC50 (UACC-375) [nM] | IC50 (WiDr [8]) [nM] | other results
CN(C)CCN1C(=O)c2cccc3cc4ccc([N+](=O)[O-])cc4c(c23)C1=O | 13 | 25 | 8.7 | 74 | 23 | 36 | 2.5 | 801 | 14 | 25 | 18 | 9.5 | –
Cc1ccc2cc3ccccc3c3c2c1C(=O)N(CCN(C)C)C3=O | – | 54 | – | 120 | 122 | 12 | 34 | 1360 | 140 | – | 176 | – | IC50 (WiDr [9]): 60 nM; IC50 (L1210 [10]): 68 nM; IC50 (MCF7 [11]): 330 nM; IC50 (MCF7 [12]): 390 nM
Cc1ccc2cc3cccc4c3c(c2c1)C(=O)N(CCN(C)C)C4=O | 110 | 41 | 140 | 120 | 68 | 16 | 14 | 1000 | 90 | 54 | 81 | 120 | –
CNCCN1C(=O)c2cccc3cc4ccc(Cl)cc4c(c23)C1=O | 49 | 5.8 | 50 | 64 | 102 | 28 | 31 | 1430 | 42 | 14.6 | 44 | 51 | –
CN(C)CCN1C(=O)c2cccc3cc4ccc(NC(=O)C(C)(C)C)cc4c(c23)C1=O | – | – | – | – | – | – | – | – | – | – | – | – | ILS [13]: 105%
COc1ccc2cc3ccccc3c3c2c1C(=O)N(CCN(C)C)C3=O | 350 | 70 | 690 | 900 | 507 | – | 81 | – | 520 | 179 | 182 | 660 | –
COc1ccc2cc3cccc4c3c(c2c1)C(=O)N(CCN(C)C)C4=O | 38 | 21 | 52 | 61 | 78 | 182 | 31 | 9100 | 41 | 52 | 52 | 40 | –
CN(C)CCN1C(=O)c2cccc3cc4cccc(O)c4c(c23)C1=O | 81 | 189 | 200 | 270 | 1890 | 18 | 40 | 15400 | 80 | 189 | 540 | 100 | –
COc1ccc2c3c4c(cccc4cc2c1)C(=O)N(CCN(C)C)C3=O | 73 | 54 | 120 | 130 | 543 | <10.3 | 27 | – | 95 | 54 | 163 | 65 | Cardiotoxicity (Rattus norvegicus): < 2600
CN(C)CCN1C(=O)c2cccc3cc(N)cc(c23)C1=O [AMONAFIDE] | 1100 | – | 1800 | 2200 | – | 30 | 1100 | 48400 | 1200 | – | – | 1100 | ILS (Mus musculus [14]): 88%
CN(C)CCN1C(=O)c2cccc3cc4ccccc4c(c23)C1=O [AZONAFIDE] | – | – | – | – | – | 44 | – | 1980 | – | – | – | – | ILS (Mus musculus [14]): 79%
COc1cccc2c1C(=O)c1c(O)c3c(c(O)c1C2=O)C[C@@](O)(C(=O)CO)C[C@@H]3O[C@H]1C[C@H](N)[C@H](O)[C@H](C)O1 [DOXORUBICIN] | – | – | – | – | – | – | – | 10200 | – | – | – | – | ILS (Mus musculus [15]): 72%; ILS (Mus musculus [16]): 113%
O=C1c2c(O)ccc(O)c2C(=O)c2c(NCCNCCO)ccc(NCCNCCO)c21 [MITOXANTRONE] | – | – | – | – | – | 368 | – | 7740 | – | – | – | – | ILS (Mus musculus [14]): 200%
